# Screening results as filed in PubChem.
# OX1R antag-1 – OX1R (HCRTR1) antagonists, primary screen, fluorescence, CHO/OX1R cells, Fluo-8 calcium, orexin A. Orexin/Hypocretin receptor type 1 (Homo sapiens), O43613. 0.43% of 330,000 active. Fluo-8 calcium fluorescence. inhibition, % at 5 µM. AID 434989, 2010;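 active = inhibition above its plate's threshold, mean inhibition of all tested compounds on the plate plus 3 SD, cut at about 37% in these data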
# GPR7 antag – GPR7 receptor antagonists, primary screen, cell-based, fluorescence, single concentration; Neuropeptides B/W receptor type 1 (Homo sapiens), P48145; GPR7-expressing cells, fluorescence antagonist assay; 1.1% of 290,000 active; inhibition, % at 4.4 µM; in the data active = inhibition above about 16%, passing the limit was not always enough;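 note: cells stimulated with the agonist NPW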
# Target sequence (P48145 whole entry, looked up): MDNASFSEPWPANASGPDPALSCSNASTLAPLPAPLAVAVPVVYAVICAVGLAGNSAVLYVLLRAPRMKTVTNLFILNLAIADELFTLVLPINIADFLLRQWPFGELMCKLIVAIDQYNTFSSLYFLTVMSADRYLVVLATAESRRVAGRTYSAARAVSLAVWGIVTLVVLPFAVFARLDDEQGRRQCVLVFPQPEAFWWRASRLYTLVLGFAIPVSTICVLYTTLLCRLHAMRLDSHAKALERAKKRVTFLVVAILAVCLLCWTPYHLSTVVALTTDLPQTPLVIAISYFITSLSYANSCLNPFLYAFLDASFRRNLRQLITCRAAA
# zfTRPN1 agonist – zebrafish TRPN1 channel agonists, primary screen, cell-based, HEK293, calcium fluorescence; 0.18% of 220,000 active; AID 1424, 2008; HEK293 zebrafish TRPN1-YFP, Fluo-8 calcium fluorescence; 100% = response to 87 µM carbachol; transient receptor potential cation channel N1 (TRPN1/NompC), Danio rerio; activation, % at 3 µM;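 active = activation above its plate's cutoff, the mean activation of test wells on that plate plus 3 SD, cut at about 19% in these data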
#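 Material – zebrafish TRPN1-YFP in HEK293 cells · Doses – 3 µM single point · Schedule – dye 1 h 37 °C plus 30 min RT · Signal – Fluo-8 calcium fluorescence, excitation 470-495 nm, emission 515-575 nm · Read-out – % activation versus carbachol response · Control set – carbachol high, DMSO low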
# OX1R antag-2 – antagonists of human orexin 1 receptor (OX1R). Orexin/Hypocretin receptor type 1 (Homo sapiens), O43613. OX1R-expressing cells, FRET antagonist read-out. inhibition, % at 6.6 µM. 1.8% of 330,000 active. AID 485270, 2010; in the data active = inhibition mostly above about 38%, no sharp cut-off; inactive = mostly below about 40%
# TRPML3 ag – human TRPML3 channel agonists, primary screen, cell-based, HEK293 TRPML3-YFP, Fluo-8 calcium fluorescence, 3 µM. Mucolipin-3 (Homo sapiens), Q8TDD5. 100% = the carbachol control signal. activation, % at 3 µM. 0.29% of 220,000 active;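 active = activation above its plate's cutoff, the mean activation of the plate's test wells plus 3 SD, cut at about 12% in these data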
#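 Test system – HEK293 line with stable expression of human TRPML3-YFP channel · Control set – carbachol 87 µM final as high control (100%), DMSO as low control (0%) · Signal – Fluo-8 calcium dye fluorescence, ex 470-495, em 515-575 nm · Incubation – 1-h 37 °C dye load, 5-s basal, 120-s post-compound reads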
# CHO parental Ca – ATP-evoked calcium signal inhibitors, parental CHO, primary screen, counter-screen for OX1R antagonist project, cell-based, fluorescence, Fluo-8 calcium dye; parental CHO-K1, ATP-induced calcium, Fluo-8 fluorescence; inhibition, % at 5.6 µM; 0.63% of 330,000 active; AID 463079, 2010;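 active = inhibition above that plate's mean sample inhibition plus 3 SD, cut at about 26% in these data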
#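 Assay system: untransfected parental CHO cell line. Also added: ATP agonist challenge. Dosing: one dose, 5.6 µM nominal. Measured by: Fluo-8 fluorescence. Read-out: % inhibition. Benchmarks: ATP wells versus no-ATP DMSO wells. Repeats: no replicates.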
# Numbers stand for hits; – = inactive; · = no result shown; + = active, no number. This is a sample that favours compounds with a hit; in the whole collection about 3.2% have one here.
SMILES,OX1R antag-1,GPR7 antag,zfTRPN1 agonist,OX1R antag-2,TRPML3 ag,CHO parental Ca
O=C(CNC(=O)c1ccccc1)N/N=C/c1ccc([N+](=O)[O-])s1,–,–,–,47,–,–
Cc1ccc(N2C(=O)c3cccc4cccc(c34)C2=O)cc1,–,–,–,–,–,–
CCOC(=O)c1nc(Nc2ccc(N3CCOCC3)cc2)c2ccccc2n1,–,–,·,–,·,–
O=C(N/N=C/c1ccc([N+](=O)[O-])o1)c1ccc(O)cc1,–,–,–,74.0,–,–
CN(C)N1C(N)=C(C#N)C(c2cccs2)C2=C1CC(C)(C)CC2=O (stereo unspecified),–,–,–,–,–,–
O=c1nc(/C=C/c2ccc(-c3ccc(F)cc3)o2)cc(C(F)(F)F)[nH]1,53.1,–,–,–,–,–
COc1ccccc1C1CC(c2ccc(C)cc2)Nc2ncnn21 (stereo unspecified),–,14,–,–,–,–
Cc1[nH]c2ccccc2c1/C=N/NC(=O)c1cc(C(C)C)[nH]n1,–,–,–,44,–,–
Cc1ccc(S(=O)(=O)/N=C2/C=C(C3C(=O)CC(C)(C)CC3=O)C(=O)c3ccccc32)cc1,–,–,–,63,–,–
CC(C)(C)NC(=O)COC(=O)c1ccc2c(c1)C(=O)N(Cc1ccco1)C2=O,–,–,·,–,·,–
Cc1noc(C)c1CSCC(=O)OCc1nnc(-c2ccc([N+](=O)[O-])cc2)o1,–,·,·,47,·,–
O=C(Cc1ccc(S(=O)(=O)N2CCOCC2)s1)N1CCN(S(=O)(=O)c2cccc(Cl)c2)CC1,–,·,·,–,·,–
CCc1c2c(nc3ccc(OC(=O)N4CCC(N5CCCCC5)CC4)cc13)-c1cc3c(c(=O)n1C2)COC(=O)[C@]3(O)CC,–,·,·,53,·,–
CC(=O)Nc1ccc(-c2csc(NC(=O)c3ccc(C)o3)n2)cc1,–,–,–,–,–,–
COc1ccc(C2/C=C\CN(S(=O)(=O)c3ccc(C)cc3)CC(=O)N2Cc2cccc(F)c2)cc1 (stereo unspecified),–,·,·,50,·,–
COc1ccc(NC(=O)NCCCN2CCC(Cc3ccccc3)CC2)cc1,–,–,–,–,–,–
Cc1ccc(Cl)cc1N(CC(=O)NC1CCCC1)C(=O)c1csnn1,–,–,·,–,·,–
CC1CCN(C(=O)C(NS(=O)(=O)c2cccc3nsnc23)C(C)C)CC1 (stereo unspecified),–,–,·,43,·,–
FC(F)(F)c1cnc(NNC(=S)Nc2ccccc2Cl)c(Cl)c1,–,–,29,–,17,–
COc1cccc(NC(=O)C2CCCN(S(=O)(=O)c3cccc4nsnc34)C2)c1 (stereo unspecified),–,–,–,85.0,–,–
COc1ccc(C(c2nnnn2C2CCCC2)N2CCC(C)CC2)c(OC)c1 (stereo unspecified),–,–,–,–,–,–
C/C(=N\NC(=O)c1ccc2c(c1)OCO2)c1ccc2c(c1)OCO2,–,–,–,–,–,–
COc1ccc(NC(=O)CSc2nc3c(c(=O)n2-c2ccccc2OC)SCC3)cc1,–,–,–,–,–,–
O=C1N=NC2=C1c1c3ccccc3c(O)n1CC2,–,–,–,56,–,–
Nc1nonc1-n1nnc(C(=O)N/N=C/c2ccco2)c1CSc1ccccc1,–,–,·,–,·,–
CC(C)COc1nc2c(c(=O)n(C)c(=O)n2C)n1C,–,+,–,–,–,–
COc1ccc(S(=O)(=O)CCC(=O)Nc2cccc(OC)c2)cc1,–,–,–,–,–,–
COc1cccc(-c2ccc(NC(=O)C3CCCN(Cc4cnn(C(C)C)c4)C3)cc2)c1 (stereo unspecified),–,20,·,–,·,–
COc1ccc(CC(=O)Nc2ccc(C(=O)Nc3ccccc3C(=O)O)cc2)cc1OC,–,–,–,–,–,–
